# According to ChEMBL document CHEMBL1255468 (Antimicrob Agents Chemother, 2010):
# pIC50: −log10 of the molar value. Activity calls are given as the source filed them. The calls are words filed in the database; no cut-off is given here.
# Legend:
# [1] = test system: Trypanosoma cruzi; assay: Antitrypanosomal activity against Trypanosoma cruzi Y infected in mouse assessed as decrease in mouse mortality at 200 mg/kg, po upto 40 days post infection; assay type: functional, organism-based; design: dose 200 mg/kg
# Method in brief: (§1)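 Male Swiss mice (6–8 weeks, 18–20 g), 8–10 per group, infected i.p. with 10^4 bloodstream trypomastigotes (Y strain). On dpi 5, a single 200 mg/kg oral gavage dose was given in water with 10% Tween-80. Parasitemia was counted daily from dpi 6 to 21 by the Pizzi-Brener method. Body weight was recorded weekly. Mortality was recorded daily, and cumulative mortality at 40 dpi and M50 were calculated.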
# [2] = test system: Trypanosoma cruzi; assay: Antitrypanosomal activity against Trypanosoma cruzi Y infected in mouse assessed as decrease in parasitemia in blood at 200 mg/kg, po upto 40 days post infection; assay type: functional; method in brief: as §1
# [3] = test system: Trypanosoma cruzi; assay: Antitrypanosomal activity against Trypanosoma cruzi amastigotes infected in mouse peritoneal macrophages assessed as inhibition of infection after 1 day; assay type: functional, organism-based; settings: 24 h
# Method in brief: (§2)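 Swiss mouse peritoneal macrophages (3 × 10^5/well) were plated for 24 h, then infected with Y-strain trypomastigotes (10:1) in DMEM with 10% FCS for 3 h. Free parasites were washed off, and compounds were added at 2.5–30 µM final for 1–4 days. Cells were fixed in Bouin's solution and stained with Giemsa. Percent infection and endocytic index (parasites/100 cells) were counted, and IC50 was derived. Three independent experiments.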
# [4] = test system: Trypanosoma cruzi; assay: Antitrypanosomal activity against Trypanosoma cruzi Y infected in mouse assessed as decrease in mouse mortality at 200 mg/kg, po after 16 days post infection; assay type: functional; design: scale not given: the % may be the effect or the level left
# Method in brief: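 Male albino Swiss mice (6 to 8 weeks, 18 to 20 g), 8 to 10 per group, infected i.p. with 10^4 Y-strain bloodstream trypomastigotes. […] Parasitemia checked daily by Pizzi-Brener method; mortality noted daily to 40 dpi, cumulative mortality and M50 calculated.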
# [5] = test system: Trypanosoma cruzi; assay: Antitrypanosomal activity against Trypanosoma cruzi amastigotes infected in mouse peritoneal macrophages assessed as endocytic index after 1 day; assay type: functional, organism-based; settings: 24 h; method in brief: as §2
# [6] = test system: Mus musculus; assay: Toxicity in mouse assessed as GOT level in blood at 100 mg/kg, po after 4 days; assay type: organism-based; design: dose 100 mg/kg, route oral; settings: in vivo, 96 h
# Method in brief: (§3)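 Uninfected male Swiss mice, 8–10 per group, received by gavage either a single 400 mg/kg dose or 10 doses of 100 mg/kg (vehicle water with 10% Tween-80). GOT, GPT and urea were measured directly in blood with the Reflotron system, and body weight was recorded. Single-dose toxicity was analyzed 4 days after treatment.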
# [7] = test system: Mus musculus; assay: Toxicity in mouse assessed as GPT level in blood at 400 mg/kg, po after 4 days; assay type: organism-based; design: dose 400 mg/kg, route oral; settings: in vivo, 96 h; method in brief: as §3
# [8] = test system: Trypanosoma cruzi; assay: Antitrypanosomal activity against Trypanosoma cruzi amastigotes infected in mouse embryo heart muscle cells assessed as inhibition of infection; assay type: functional, organism-based; settings: TDE = time-dependent effect
# Method in brief: (§4)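 Mouse embryo heart muscle cells (10^5/well) were plated on gelatin-coated coverslips and infected after 24 h with trypomastigotes at 10:1 parasite/host cell. After another 24 h, cultures were washed and exposed to compounds at 10–40 µM final. At intervals, cells were fixed in Bouin's solution and stained with Giemsa. Percent infection and endocytic index (parasites/100 cells) were counted, and IC50 was derived.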
# [9] = test system: Trypanosoma cruzi; assay: Antitrypanosomal activity against Trypanosoma cruzi trypomastigotes assessed as alteration in autophagosome-like structure formation at […] after 24 hrs by Transmission electron microscopy; assay type: functional, organism-based
# [10] = test system: Trypanosoma cruzi; assay: Antitrypanosomal activity against Trypanosoma cruzi amastigotes infected in mouse peritoneal macrophages assessed as inhibition of infection after 2 day; assay type: functional, organism-based; settings: 48 h; method in brief: as §2
# [11] = test system: Mus musculus; assay: Toxicity in mouse assessed as GPT level in blood at 100 mg/kg, po after 4 days; assay type: organism-based; design: dose 100 mg/kg, route oral; settings: in vivo, 96 h; method in brief: as §3
# [12] = test system: Trypanosoma cruzi; assay: Antitrypanosomal activity against Trypanosoma cruzi amastigotes infected in mouse peritoneal macrophages assessed as endocytic index after 3 day; assay type: functional, organism-based; settings: 72 h; method in brief: as §2
# [13] = test system: Trypanosoma cruzi; assay: Antitrypanosomal activity against Trypanosoma cruzi infected in mouse assessed as decrease in parasitemia in blood at 100 mg/kg, po after 6 days post infection; assay type: functional
# Method in brief: (§5)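 Male Swiss mice, 8–10 per group, infected i.p. with 10^4 bloodstream trypomastigotes. From dpi 6, mice received 10 consecutive daily gavage doses of 100 mg/kg in water with 10% Tween-80. Parasitemia was read daily on dpi 6–21 by the Pizzi-Brener method. Mortality was noted daily, and %CM at 40 dpi and M50 were calculated.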
# [14] = Selectivity index, ratio of LC50 for mouse HMC to IC50 for inhibition of Trypanosoma cruzi amastigotes
# [15] = test system: Mus musculus; assay: Toxicity in mouse assessed as urea level in blood at 100 mg/kg, po after 4 days; assay type: organism-based; design: dose 100 mg/kg, route oral; settings: in vivo, 96 h; method in brief: as §3
# [16] = test system: Trypanosoma cruzi; assay: Antitrypanosomal activity against Trypanosoma cruzi amastigotes infected in mouse peritoneal macrophages assessed as endocytic index after 4 day; assay type: functional, organism-based; settings: 96 h; method in brief: as §2
# [17] = test system: Trypanosoma cruzi; assay: Antitrypanosomal activity against Trypanosoma cruzi trypomastigotes assessed as alteration in nuclear envelop dilation at […] after 24 hrs by Transmission electron microscopy; assay type: functional, organism-based
# [18] = test system: Trypanosoma cruzi; assay: Antitrypanosomal activity against Trypanosoma cruzi infected in mouse assessed as reduction in inflammatory foci in cardiac muscle at 100 mg/kg, po after 6 days post infection; assay type: functional, organism-based; design: dose 100 mg/kg; settings: Muscle tissue
# Method in brief: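 Infected mice were dosed by gavage at 100 mg/kg daily for 10 days from dpi 6. Two mice per group were euthanized at 14 dpi. Paraffin heart sections were stained with hematoxylin-eosin. Under a 40× objective, parasite nests and inflammatory foci (≥10 mononuclear cells) were counted per mm2 over 30 fields.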
# [19] = test system: Trypanosoma cruzi; assay: Antitrypanosomal activity against Trypanosoma cruzi amastigotes infected in mouse peritoneal macrophages assessed as endocytic index after 2 day; assay type: functional, organism-based; settings: 48 h; method in brief: as §2
# [20] = test system: Mus musculus; assay: Toxicity in mouse assessed as GOT level in blood at 400 mg/kg, po after 4 days; assay type: organism-based; design: dose 400 mg/kg, route oral; settings: in vivo, 96 h; method in brief: as §3
# [21] = Selectivity index, ratio of LC50 for mouse peritoneal macrophages to IC50 for inhibition of Trypanosoma cruzi amastigotes
# Method in brief: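 SI = LC50/IC50 in peritoneal macrophages. LC50 came from the 2-day MTT assay on uninfected macrophages. Cells were Bouin-fixed and Giemsa-stained, and endocytic index (parasites/100 cells) was counted. Three independent experiments.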
# [22] = test system: Trypanosoma cruzi; assay: Antitrypanosomal activity against Trypanosoma cruzi amastigotes infected in mouse peritoneal macrophages assessed as inhibition of infection after 4 day; assay type: functional, organism-based; settings: 96 h; method in brief: as §2
# [23] = test system: Trypanosoma cruzi; assay: Antitrypanosomal activity against Trypanosoma cruzi amastigotes infected in mouse peritoneal macrophages assessed as inhibition of infection after 3 day; assay type: functional, organism-based; settings: 72 h; method in brief: as §2
# [24] = Cytotoxicity against swiss mouse HMC after 48 hrs by MTT assay; settings: read-out: LC50
# Method in brief: (§6)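 Uninfected host cells were exposed to compounds at 37°C for 2 days, with compound stocks in DMSO. Cells were Swiss mouse peritoneal macrophages or primary mouse embryo heart muscle cells (18-day embryos, trypsin/collagenase dissociated, gelatin-coated coverslips, DMEM with horse and fetal calf sera, chicken embryo extract). Viability was read by MTT at 490 nm to give LC50.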
# [25] = test system: Trypanosoma cruzi; assay: Antitrypanosomal activity against Trypanosoma cruzi trypomastigotes assessed as alteration in flagellar structure with membrane expansion at […] after 24 hrs by Transmission electron microscopy; assay type: functional, organism-based
# [26] = test system: Trypanosoma cruzi; assay: Antitrypanosomal activity against Trypanosoma cruzi trypomastigotes assessed as parasite body rounding at […] after 24 hrs by scanning electron microscopy; assay type: functional, organism-based
# [27] = test system: Trypanosoma cruzi; assay: Antitrypanosomal activity against Trypanosoma cruzi amastigotes infected in mouse embryo heart muscle cells assessed as inhibition of infection after 24 hrs; assay type: functional, organism-based; method in brief: as §4
# [28] = test system: Mus musculus; assay: Toxicity in mouse assessed as body weight at 400 mg/kg, po after 4 days; assay type: organism-based; design: dose 400 mg/kg, route oral; settings: in vivo, 96 h; method in brief: as §3
# [29] = test system: Trypanosoma cruzi; assay: Antitrypanosomal activity against Trypanosoma cruzi amastigotes infected in mouse embryo heart muscle cells assessed as endocytic index; assay type: functional, organism-based; method in brief: as §4
# [30] = test system: Mus musculus; assay: Toxicity in mouse assessed as urea level in blood at 400 mg/kg, po after 4 days; assay type: organism-based; design: dose 400 mg/kg, route oral; settings: in vivo, 96 h; method in brief: as §3
# [31] = Cytotoxicity against Swiss mouse peritoneal macrophages after 48 hrs by MTT assay; assay type: cell-based, Peritoneal macrophage cell; settings: read-out: LC50; method in brief: as §6
# [32] = test system: Trypanosoma cruzi; assay: Antitrypanosomal activity against Trypanosoma cruzi infected in mouse assessed as decrease in mortality rate at 100 mg/kg, po after 6 days post infection; assay type: functional, organism-based; design: dose 100 mg/kg; method in brief: as §5
# [33] = test system: Trypanosoma cruzi; assay: Antitrypanosomal activity against Trypanosoma cruzi Y infected in mouse assessed as decrease in mouse mortality at 200 mg/kg, po after 20 days post infection; assay type: functional, organism-based; design: dose 200 mg/kg; method in brief: as §1
smiles,measurement,setting,value
Cn1c([N+](=O)[O-])cnc1-c1nnc(N/N=C\c2ccccc2O)s1,Activity,[1],inactive
same,Activity,[2],inactive
Cn1c([N+](=O)[O-])cnc1-c1nnc(N/N=C\c2ccc(O)c(O)c2)s1 [BRAZILIZONE A],pIC50,[3],5.68
same,Activity,[4],50%
same,pIC50,[5],5.70
same,Activity,[6],Non-toxic
same,Activity,[7],22.7 U/L
same,Activity,[8],tde
same,Activity,[9],Active
same,pIC50,[10],5.36
same,Activity,[11],Non-toxic
same,pIC50,[12],5.85
same,Activity,[13],inactive
same,fold change (FC),[14],> 32
same,Activity,[15],Non-toxic
same,pIC50,[16],5.72
same,Activity,[17],Active
same,Activity,[18],inactive
same,pIC50,[19],5.66
same,Activity,[20],62.4 U/L
same,Ratio LC50/IC50,[21],>27
same,Activity,[1],inactive
same,pIC50,[22],5.77
same,pIC50,[23],5.59
same,CC50 at 48 h,[24],> 240000 nM
same,Activity,[25],Active
same,Activity,[2],inactive
same,Activity,[26],Active
same,Activity,[27],Dose-dependent effect
same,Activity,[28],25.8 g
same,pIC50,[29],5.12
same,Activity,[30],51.6 mg/dL
same,CC50 at 48 h,[31],> 60000 nM
same,Activity,[32],inactive
Cn1c([N+](=O)[O-])cnc1-c1nnc(N/N=C\c2cc(C(C)(C)C)c(O)c(C(C)(C)C)c2)s1,Activity,[33],inactive
same,Activity,[2],Active
COc1ccc(/C=N\Nc2nnc(-c3ncc([N+](=O)[O-])n3C)s2)cc1O,Activity,[1],inactive
same,Activity,[2],inactive
